Measured values: ChEMBL document CHEMBL1135457 (J Med Chem, 2002)

What was measured:
[1] = target: T1, Progesterone receptor (Homo sapiens) (UniProt P06401)
T1 sequence (whole entry): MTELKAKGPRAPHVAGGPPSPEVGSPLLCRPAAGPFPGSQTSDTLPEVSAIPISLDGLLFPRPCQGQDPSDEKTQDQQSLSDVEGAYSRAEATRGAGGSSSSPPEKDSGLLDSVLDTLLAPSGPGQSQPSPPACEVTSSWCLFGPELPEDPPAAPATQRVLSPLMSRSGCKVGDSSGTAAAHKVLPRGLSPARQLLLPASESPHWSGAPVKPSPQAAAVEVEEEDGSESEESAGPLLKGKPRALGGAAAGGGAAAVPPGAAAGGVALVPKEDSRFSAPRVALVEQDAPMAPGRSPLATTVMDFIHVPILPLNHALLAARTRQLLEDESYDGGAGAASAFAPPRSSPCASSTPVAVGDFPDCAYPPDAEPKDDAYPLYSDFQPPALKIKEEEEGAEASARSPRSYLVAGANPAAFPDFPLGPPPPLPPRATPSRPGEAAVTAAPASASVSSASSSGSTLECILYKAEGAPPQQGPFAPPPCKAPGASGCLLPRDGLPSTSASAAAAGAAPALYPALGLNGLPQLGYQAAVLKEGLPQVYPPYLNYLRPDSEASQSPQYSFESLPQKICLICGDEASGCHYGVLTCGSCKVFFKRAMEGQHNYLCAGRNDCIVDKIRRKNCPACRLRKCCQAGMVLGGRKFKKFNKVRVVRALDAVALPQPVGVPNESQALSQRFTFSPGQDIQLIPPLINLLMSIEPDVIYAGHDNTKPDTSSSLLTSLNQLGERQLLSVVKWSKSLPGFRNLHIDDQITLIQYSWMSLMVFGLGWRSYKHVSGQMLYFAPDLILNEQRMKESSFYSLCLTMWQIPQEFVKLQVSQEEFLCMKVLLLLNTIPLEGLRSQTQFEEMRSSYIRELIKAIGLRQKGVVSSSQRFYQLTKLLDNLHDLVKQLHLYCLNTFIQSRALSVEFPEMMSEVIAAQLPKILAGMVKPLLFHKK

Androgen receptor = target: T2, Androgen receptor (Homo sapiens, UniProt P10275); test: Displacement of [3H]DHT from human Androgen receptor
T2 sequence (P10275 whole entry): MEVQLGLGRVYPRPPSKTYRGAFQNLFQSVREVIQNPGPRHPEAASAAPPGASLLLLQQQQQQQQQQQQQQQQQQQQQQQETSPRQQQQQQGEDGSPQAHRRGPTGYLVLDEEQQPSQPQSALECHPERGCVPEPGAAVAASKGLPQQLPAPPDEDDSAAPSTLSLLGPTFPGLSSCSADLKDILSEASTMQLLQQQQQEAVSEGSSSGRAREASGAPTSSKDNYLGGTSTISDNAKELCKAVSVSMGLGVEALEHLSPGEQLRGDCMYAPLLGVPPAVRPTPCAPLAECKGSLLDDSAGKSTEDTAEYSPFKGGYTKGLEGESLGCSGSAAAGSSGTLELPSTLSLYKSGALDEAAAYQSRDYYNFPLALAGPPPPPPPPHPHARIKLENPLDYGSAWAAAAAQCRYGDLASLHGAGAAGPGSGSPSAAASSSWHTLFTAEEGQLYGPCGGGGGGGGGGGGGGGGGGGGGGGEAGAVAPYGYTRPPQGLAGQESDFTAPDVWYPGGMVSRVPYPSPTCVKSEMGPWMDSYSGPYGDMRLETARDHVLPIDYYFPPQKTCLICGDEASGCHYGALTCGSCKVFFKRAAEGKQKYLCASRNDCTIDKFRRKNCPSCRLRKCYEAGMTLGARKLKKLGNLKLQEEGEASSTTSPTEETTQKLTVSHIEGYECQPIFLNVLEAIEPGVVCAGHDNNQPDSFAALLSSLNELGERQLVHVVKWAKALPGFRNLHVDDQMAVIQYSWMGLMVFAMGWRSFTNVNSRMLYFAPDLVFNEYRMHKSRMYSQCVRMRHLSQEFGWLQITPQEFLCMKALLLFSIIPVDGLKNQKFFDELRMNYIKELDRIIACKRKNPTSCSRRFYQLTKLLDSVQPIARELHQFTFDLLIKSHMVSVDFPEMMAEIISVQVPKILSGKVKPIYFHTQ
Outline: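 Whole-cell extract of Sf9 cells infected with baculovirus expressing human AR (MOI 2, harvested 48 h), sonicated in pH 7.2 HEPES/molybdate/glycerol buffer. Extract bound to hydroxylapatite with 1 nM [3H]DHT and compound (0.01 nM–30 μM) in triplicate, 1 h, 4 °C. Nonspecific binding from 10 μM unlabeled DHT. Filtration, scintillation counting, sigmoidal IC50, Cheng–Prusoff Ki (Kd 0.4 nM).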

Compound	Kif [1] [nM]	Ki (Androgen receptor) [µM]
Oc1ccc2c(c1)CC[C@@H]1C[C@@](O)(C#CCl)CC[C@@]21Cc1ccccc1	> 1000	–
CC#C[C@@]1(O)CC[C@@]2(Cc3ccccc3)c3ccc(O)cc3CC[C@@H]2C1	–	0.65
